In ChEMBL document CHEMBL1146092, “Practical synthesis and evaluation of the biological activities of 1alpha,25-dihydroxyvitamin D3 antagonists, 1alpha,25-dihydroxyvitamin D3-26,23-lactams. Designed on the basis of the helix 12-folding inhibition hypothesis” (J Med Chem, 2006):

Legend:
[1] = target: T1, Vitamin D3 receptor (Gallus gallus) (UniProt O42392); test: Binding affinity to chick intestinal VDR relative to 1,25-D3
T1 sequence (whole entry): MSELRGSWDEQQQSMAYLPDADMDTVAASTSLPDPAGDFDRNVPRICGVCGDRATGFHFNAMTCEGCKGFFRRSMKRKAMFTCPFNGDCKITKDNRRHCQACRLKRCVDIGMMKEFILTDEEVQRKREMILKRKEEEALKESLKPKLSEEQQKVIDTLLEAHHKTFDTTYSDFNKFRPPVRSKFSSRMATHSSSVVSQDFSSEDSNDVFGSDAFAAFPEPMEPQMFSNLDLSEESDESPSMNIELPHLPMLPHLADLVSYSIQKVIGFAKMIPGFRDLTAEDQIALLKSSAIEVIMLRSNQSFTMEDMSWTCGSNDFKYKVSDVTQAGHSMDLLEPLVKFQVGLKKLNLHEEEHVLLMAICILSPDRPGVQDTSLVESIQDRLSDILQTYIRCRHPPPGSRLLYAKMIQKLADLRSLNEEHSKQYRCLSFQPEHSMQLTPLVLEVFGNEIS
Procedure, shortened: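 Competitive binding: receptor solution was incubated with [26,27-methyl-³H]-1,25-D3 (15 000 dpm, 180 Ci/mmol) and graded test compound in ethanol for 60 min at 25 °C. It was then cooled to 4 °C and precipitated with 40% PEG 6000, and the pellet was spun at 2260g for 60 min at 4 °C. Pellet radioactivity was counted by liquid scintillation. Affinity is expressed relative to 1,25-D3 = 100.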

Vitamin D3 receptor = target: T2, Vitamin D3 receptor (Homo sapiens, UniProt P11473); test: Antagonist activity assessed by differentiation of 1,25-D3-induced HL60 cells; format: functional, cell-based; settings: hl-60
T2 sequence (P11473 whole entry): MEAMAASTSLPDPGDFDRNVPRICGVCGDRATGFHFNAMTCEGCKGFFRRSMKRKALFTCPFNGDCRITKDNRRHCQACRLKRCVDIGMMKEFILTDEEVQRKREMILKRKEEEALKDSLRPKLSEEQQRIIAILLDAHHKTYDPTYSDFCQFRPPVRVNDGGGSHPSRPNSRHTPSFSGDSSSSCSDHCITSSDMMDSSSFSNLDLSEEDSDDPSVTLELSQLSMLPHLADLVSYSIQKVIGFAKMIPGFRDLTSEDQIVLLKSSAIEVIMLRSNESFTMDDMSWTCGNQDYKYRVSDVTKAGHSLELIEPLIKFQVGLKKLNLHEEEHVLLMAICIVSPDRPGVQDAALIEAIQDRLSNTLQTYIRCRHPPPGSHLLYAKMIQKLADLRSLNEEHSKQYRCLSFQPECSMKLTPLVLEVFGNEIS
Procedure, shortened: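 HL-60 cells in RPMI-1640 with 10% heat-inactivated FBS, seeded at 3 × 10³ cells/mL. Cells were given graded test compound in ethanol plus 1,25-D3 as the inducer, then cultured 96 h at 37 °C in 5% CO2 with no medium change. NBT (0.1%) and TPA (100 ng/mL) were added at final concentrations for 25 min at 37 °C. NBT-positive cells were counted on cytospin smears, and IC50 was taken.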

[2] = target: T3, Vitamin D3 receptor (Homo sapiens) (UniProt P11473); test: Inhibition of human VDR mediated transactivation of luciferase in COS7 cells; format: functional, cell-based; settings: COS-7
T3 sequence (whole entry): T2 sequence (P11473 whole entry)

[3] = target: T4, Vitamin D3 receptor (Rattus norvegicus) (UniProt P13053); test: Inhibition of rat VDR mediated transactivation of luciferase in COS7 cells; format: functional, cell-based; settings: COS-7
T4 sequence (whole entry): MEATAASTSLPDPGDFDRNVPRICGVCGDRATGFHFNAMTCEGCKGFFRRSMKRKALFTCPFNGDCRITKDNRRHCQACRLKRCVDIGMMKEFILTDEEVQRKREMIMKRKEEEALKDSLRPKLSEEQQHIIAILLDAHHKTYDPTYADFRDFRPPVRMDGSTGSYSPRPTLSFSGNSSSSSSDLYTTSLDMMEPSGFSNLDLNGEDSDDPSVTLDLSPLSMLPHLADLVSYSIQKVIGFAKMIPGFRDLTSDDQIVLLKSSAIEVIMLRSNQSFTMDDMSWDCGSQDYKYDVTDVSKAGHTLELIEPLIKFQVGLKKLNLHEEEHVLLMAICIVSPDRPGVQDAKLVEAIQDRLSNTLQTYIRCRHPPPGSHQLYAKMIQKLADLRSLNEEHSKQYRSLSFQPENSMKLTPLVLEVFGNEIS

| Compound | Activity [1] [%] | IC50 (Vitamin D3 receptor) | Activity [2] | Activity [3] |
| --- | --- | --- | --- | --- |
| C=C1/C(=C\C=C2/CCC[C@@]3(C)C2CC[C@@H]3[C@H](C)C[C@@H]2C[C@](C)(O)C(=O)N2CCCCc2ccccc2)C[C@@H](O)C[C@@H]1O (stereo partly drawn) | 0.1 | Not Active |  |  |
| C=C1/C(=C\C=C2/CCC[C@@]3(C)C2CC[C@@H]3[C@H](C)C[C@H]2C[C@](C)(O)C(=O)N2C(C)C)C[C@@H](O)C[C@@H]1O (stereo partly drawn) | 1.52 |  |  |  |
| C=C1/C(=C\C=C2/CCC[C@@]3(C)C2CC[C@@H]3[C@H](C)C[C@@H]2C[C@@](C)(O)C(=O)N2Cc2ccc(OC)cc2)C[C@@H](O)C[C@@H]1O (stereo partly drawn) | 0.3 | Not Active |  |  |
| C=C1/C(=C\C=C2/CCC[C@@]3(C)C2CC[C@@H]3[C@H](C)C[C@@H]2C[C@](C)(O)C(=O)N2Cc2ccccc2)C[C@@H](O)C[C@@H]1O (stereo partly drawn) | 0.25 | Not Active |  |  |
| C=C1/C(=C\C=C2/CCC[C@@]3(C)C2CC[C@@H]3[C@H](C)C[C@@H]2C[C@@](C)(O)C(=O)N2Cc2ccccc2)C[C@@H](O)C[C@@H]1O (stereo partly drawn) | 0.25 | Not Active |  |  |
| C=C1/C(=C\C=C2/CCC[C@@]3(C)C2CC[C@@H]3[C@H](C)C[C@H]2C[C@@](C)(O)C(=O)N2CCCc2ccccc2)C[C@@H](O)C[C@@H]1O (stereo partly drawn) | 0.09 | Not Active |  |  |
| C=C1/C(=C\C=C2/CCC[C@@]3(C)C2CC[C@@H]3[C@H](C)C[C@H]2C[C@](C)(O)C(=O)N2Cc2ccccc2)C[C@@H](O)C[C@@H]1O (stereo partly drawn) | 2.74 |  | Dose-dependent effect | Dose-dependent effect |
| C=C1/C(=C\C=C2/CCC[C@@]3(C)C2CC[C@@H]3[C@H](C)C[C@@H]2C[C@](C)(O)C(=O)N2CCc2ccccc2)C[C@@H](O)C[C@@H]1O (stereo partly drawn) | 0.19 | Not Active |  |  |
| C=C1/C(=C\C=C2/CCC[C@@]3(C)C2CC[C@@H]3[C@H](C)C[C@H]2C[C@@](C)(O)C(=O)N2CCCCc2ccccc2)C[C@@H](O)C[C@@H]1O (stereo partly drawn) | 0.09 | Not Active |  |  |
| C=C1/C(=C\C=C2/CCC[C@@]3(C)C2CC[C@@H]3[C@H](C)C[C@@H]2C[C@](C)(O)C(=O)N2C(C)C)C[C@@H](O)C[C@@H]1O (stereo partly drawn) | 0.11 | Not Active |  |  |
| C=C1/C(=C\C=C2/CCC[C@@]3(C)C2CC[C@@H]3[C@H](C)C[C@@H]2C[C@@](C)(O)C(=O)N2C(C)C)C[C@@H](O)C[C@@H]1O (stereo partly drawn) | 0.14 | Not Active |  |  |
| C=C1/C(=C\C=C2/CCC[C@@]3(C)C2CC[C@@H]3[C@H](C)C[C@H]2C[C@@](C)(O)C(=O)N2CCc2ccccc2)C[C@@H](O)C[C@@H]1O (stereo partly drawn) | 0.34 |  |  |  |
| C=C1/C(=C\C=C2/CCC[C@@]3(C)C2CC[C@@H]3[C@H](C)C[C@H]2C[C@](C)(O)C(=O)N2CCCCc2ccccc2)C[C@@H](O)C[C@@H]1O (stereo partly drawn) | 5.24 |  |  |  |
| C=C1/C(=C\C=C2/CCC[C@@]3(C)C2CC[C@@H]3[C@H](C)C[C@H]2C[C@](C)(O)C(=O)N2Cc2ccc(OC)cc2)C[C@@H](O)C[C@@H]1O (stereo partly drawn) | 2.2 |  |  |  |
| C=C1/C(=C\C=C2/CCC[C@@]3(C)C2CC[C@@H]3[C@H](C)C[C@H]2C[C@@](C)(O)C(=O)N2C(C)C)C[C@@H](O)C[C@@H]1O (stereo partly drawn) | 0.14 | Not Active |  |  |
| C=C1/C(=C\C=C2/CCC[C@@]3(C)C2CC[C@@H]3[C@H](C)C[C@H]2C[C@](C)(O)C(=O)N2CCCc2ccccc2)C[C@@H](O)C[C@@H]1O (stereo partly drawn) | 0.68 |  |  |  |
| C=C1/C(=C\C=C2/CCC[C@@]3(C)C2CC[C@@H]3[C@H](C)C[C@@H]2C[C@@](C)(O)C(=O)N2CCCc2ccccc2)C[C@@H](O)C[C@@H]1O (stereo partly drawn) | 0.19 | Not Active |  |  |
| C=C1/C(=C\C=C2/CCC[C@@]3(C)C2CC[C@@H]3[C@H](C)C[C@H]2C[C@](C)(O)C(=O)N2CCc2ccccc2)C[C@@H](O)C[C@@H]1O (stereo partly drawn) | 8 |  |  |  |
| C=C1/C(=C\C=C2/CCC[C@@]3(C)C2CC[C@@H]3[C@H](C)C[C@@H]2C[C@@](C)(O)C(=O)N2CCCCc2ccccc2)C[C@@H](O)C[C@@H]1O (stereo partly drawn) | 0.3 | Not Active |  |  |
| C=C1/C(=C\C=C2/CCC[C@@]3(C)C2CC[C@@H]3[C@H](C)C[C@@H]2C[C@](C)(O)C(=O)N2CCCc2ccccc2)C[C@@H](O)C[C@@H]1O (stereo partly drawn) | 0.03 | Not Active |  |  |
| C=C1/C(=C\C=C2/CCC[C@@]3(C)C2CC[C@@H]3[C@H](C)C[C@@H]2C[C@](C)(O)C(=O)N2Cc2ccc(OC)cc2)C[C@@H](O)C[C@@H]1O (stereo partly drawn) | 0.1 | Not Active |  |  |
| C=C1/C(=C\C=C2/CCC[C@@]3(C)C2CC[C@@H]3[C@H](C)C[C@@H]2C[C@@](C)(O)C(=O)N2CCc2ccccc2)C[C@@H](O)C[C@@H]1O (stereo partly drawn) | 0.51 | Not Active |  |  |
| C=C1/C(=C\C=C2/CCC[C@@]3(C)C2CC[C@@H]3[C@H](C)C[C@H]2C[C@@](C)(O)C(=O)N2Cc2ccc(OC)cc2)C[C@@H](O)C[C@@H]1O (stereo partly drawn) | 0.09 | Not Active |  |  |
| C=C1/C(=C\C=C2/CCC[C@@]3(C)C2CC[C@@H]3[C@H](C)C[C@H]2C[C@@](C)(O)C(=O)N2Cc2ccccc2)C[C@@H](O)C[C@@H]1O (stereo partly drawn) | 0.18 | Not Active |  |  |
